Data: ChEMBL document CHEMBL2034944, “Cytotoxic and anti-inflammatory triterpenoids from Toona ciliata” (J Nat Prod, 2012)

Experiments:
Type in all cases: functional, cell-based
[1] = tested on: MCF7; assay: Cytotoxicity against human MCF7 cells after 48 hrs by MTT assay; conditions: MCF7, 48 h
How it was run: (§1)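 MTT assay; cells grown in RPMI-1640 or DMEM with 10% FBS, 37 °C, 5% CO2. Adherent cells allowed to attach 12 h before dosing; suspension cells seeded just before dosing at 1 × 10^5 cells/mL. Exposure at 0.1, 1, 10, 100 and 500 μM in triplicate for 48 h. 5-fluorouracil and doxorubicin as positive controls. IC50 by Reed and Muench method.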

[2] = Cytotoxicity against multidrug-resistant human MCF7/ADR cells after 48 hrs by MTT assay; conditions: NCI/ADR-RES; how it was run: as §1
[3] = tested on: KB; assay: Cytotoxicity against human KB cells after 48 hrs by MTT assay; how it was run: as §1
[4] = Cytotoxicity against human KB/VCR cells after 48 hrs by MTT assay; how it was run: as §1
[5] = tested on: SMMC-7721; assay: Cytotoxicity against human SMMC7721 cells after 48 hrs by MTT assay; conditions: SMMC-7721, 48 h; how it was run: as §1
[6] = tested on: K562; assay: Cytotoxicity against human K562 cells after 48 hrs by MTT assay; conditions: K562, 48 h; how it was run: as §1
[7] = tested on: RAW264.7; assay: Antiinflammatory activity in mouse RAW264.7 cells assessed as inhibition of LPS-induced nitric oxide production pretreated for 2 hrs before LPS challenge measured after 18 hrs by Griess method
How it was run: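 RAW 264.7 mouse macrophages in RPMI 1640 with 10% heat-inactivated FBS, penicillin/streptomycin, 37 °C, 5% CO2. Seeded 1 × 10^5 per well, 24 h, then pretreated 2 h with compounds at 40, 20, 10, 5, 2.5 μM (DMSO ≤0.1% final). LPS 2 μg/mL for 18 h. Supernatant nitrite read with Griess reagent at 540 nm against NaNO2 standard curve; n = 4; IC50.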

Structure (SMILES)	IC50 [1] [µM]	IC50 [2] [µM]	IC50 [3] [µM]	IC50 [4] [µM]	IC50 [5] [µM]	IC50 [6] [µM]	IC50 [7] [µM]
C[C@@H]([C@@H](O)[C@H](O)[C@H](O)C(C)(C)O)[C@@H]1CC[C@]2(C)C3=CC[C@H]4C(C)(C)C(=O)CC[C@]4(C)[C@H]3CC[C@@]12C	17.1	22.6	10.2	32.1	19.4	11.2	
C=C1[C@@H]([C@@]2(C)C=CC(=O)C(C)(C)[C@@H]2CC(=O)OC)[C@H](OC(C)=O)[C@H](OC(C)=O)[C@@]2(C)[C@H](C3=CCOC3=O)C[C@H]3O[C@]132	> 50	> 50	> 50	> 50	> 50	> 50	20.9
C=C1[C@@H]([C@@]2(C)C=CC(=O)C(C)(C)[C@@H]2CC(=O)OC)[C@@H](OC(C)=O)[C@H](OC(C)=O)[C@@]2(C)[C@H](C3=CC(O)OC3=O)C[C@H]3O[C@]132 (stereo partly specified)							41.4
C=C1[C@@H]([C@@]2(C)C=CC(=O)C(C)(C)[C@@H]2CC(=O)OC)[C@@H](OC(C)=O)[C@H](OC(C)=O)[C@@]2(C)[C@H](C3=CC(=O)OC3O)C[C@H]3O[C@]132 (stereo partly specified)							38.9
C[C@@H]1C[C@H]2[C@@H]3CCC4=CC(=O)C=C[C@]4(C)[C@@]3(F)[C@@H](O)C[C@]2(C)[C@@]1(O)C(=O)CO [DEXAMETHASONE]							0.98
COc1cccc2c1C(=O)c1c(O)c3c(c(O)c1C2=O)C[C@@](O)(C(=O)CO)C[C@@H]3O[C@H]1C[C@H](N)[C@H](O)[C@H](C)O1 [DOXORUBICIN]		> 50		0.45			
O=c1[nH]cc(F)c(=O)[nH]1 [FLUOROURACIL]	> 100	> 100	6.8	33.4	> 100	2.1	
CC(C)(O)[C@@H]1OC[C@H]([C@@H]2CC=C3[C@]4(C)C(=O)C[C@H]5C(C)(C)C(=O)C=C[C@]5(C)[C@H]4[C@H](O)C[C@]32C)C[C@H]1O [TOONACILIATAVARIN A]	> 50	> 50	> 50	> 50	> 50	> 50	9.4
CC(=O)O[C@@H]1C[C@H]2C(C)(C)C(=O)C=C[C@]2(C)[C@H]2[C@H](O)C[C@]3(C)C(=CC[C@H]3[C@H]3CO[C@@H](C(C)(C)O)[C@H](O)C3)[C@@]21C [TOONACILIATAVARIN B]	> 50	> 50	> 50	> 50	> 50	> 50	7.9
CC(=O)O[C@@H]1C[C@H]2C(C)(C)C(=O)C=C[C@]2(C)[C@H]2[C@H](O)C[C@]3(C)C(=CC[C@H]3[C@H]3COC(C)(C)[C@@H](O)[C@H](O)C3)[C@@]21C [TOONACILIATAVARIN C]	> 50	> 50	> 50	> 50	> 50	> 50	11
CC1(C)OC[C@H]([C@@H]2CC[C@]3(C)C4=CC[C@H]5C(C)(C)[C@@H](O)CC[C@]5(C)[C@H]4CC[C@@]23C)C[C@@H](O)[C@@H]1O [TOONACILIATAVARIN D]	> 50	> 50	39.5	> 50	31.4	43.1	33.4
CC1(C)C(=O)C=C[C@]2(C)C3=CC[C@@]4(C)[C@H](C5=CC(=O)OC5O)C[C@H]5O[C@]54[C@]3(C)C(=O)C[C@@H]12 (stereo partly specified) [TOONACILIATAVARIN F]	> 50	> 50	> 50	> 50	> 50	> 50	28.8
CC1(C)C(=O)C=C[C@]2(C)C3=CC[C@@]4(C)[C@H](C5=CC(O)OC5=O)C[C@H]5O[C@]54[C@]3(C)C(=O)C[C@@H]12 (stereo partly specified) [TOONACILIATAVARIN G]	> 50	> 50	> 50	> 50	> 50	> 50	15.2
